Assay outcomes: PubChem BioAssay, Johns Hopkins Ion Channel Center
This is a sample that favours compounds with a hit; in the whole collection about 4.1% have one here.
Kir21 block = blocks the mouse Kir2.1 inward-rectifier potassium channel; AID 1672; HEK293-Kir2.1, FluxOR thallium flux fluorescence; stronger effect = lower value; B-score at 10 µM; P35561; 310,000 compounds, 0.85% hits;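 active means fluorescence ratio B-score at or below minus 3 SD of library scores, with starting-brightness B-score within 2 SD, cut at about -4.2 in these data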;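 further: channel flux triggered by added potassium and thallium sulfate stimulus; B-score of peak minus minimum fluorescence over baseline after thallium stimulus; more negative B-score means stronger Kir2.1 block with less thallium influx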
MrgX1 allo act = human MrgX1 positive allosteric modulation, primary screen; MrgX1-HEK293, Fluo-4 calcium flux, FDSS; stronger effect = higher value; 310,000 compounds, 0.63% hits; B-score at 10 µM;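 active means plate-corrected calcium response at least 3 library SD above typical, normal starting fluorescence, not activating the receptor alone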;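 further: compound read alongside a low EC10 to EC30 dose of BAM8-22 agonist; peak minus trough fluorescence over baseline measured at the second addition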
Target sequence (Q96LB2 whole entry, looked up): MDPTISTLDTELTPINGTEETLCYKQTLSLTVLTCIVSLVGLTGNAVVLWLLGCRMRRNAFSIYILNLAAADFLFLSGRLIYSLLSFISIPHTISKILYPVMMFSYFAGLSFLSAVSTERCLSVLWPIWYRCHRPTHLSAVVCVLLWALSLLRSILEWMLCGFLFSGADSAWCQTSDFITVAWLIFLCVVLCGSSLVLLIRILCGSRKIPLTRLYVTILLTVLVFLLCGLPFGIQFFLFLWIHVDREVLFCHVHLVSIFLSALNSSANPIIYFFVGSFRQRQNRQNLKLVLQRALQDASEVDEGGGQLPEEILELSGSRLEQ
MrgX1 ag = activates human MrgX1 receptor signaling; Q96LB2; MrgX1-HEK293 cells, Fluo-4 calcium fluorescence, agonist mode; stronger effect = higher value; B-score at 10 µM; 310,000 compounds, 0.44% hits; AID 588627;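 active means calcium response B-score plate-corrected fluorescence ratio at least 3 library SD, with starting fluorescence B-score inside 5 SD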
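System: HEK293 cells stably expressing human MrgX1 receptor; Dosing: test compound in the initial addition of three; Schedule: overnight plating, then 30 min 37 °C plus 30 min room-temperature dye loading; Detection: kinetic calcium dye fluorescence, Fluo-4 NW; Controls: per-plate positive and negative controls for Z′ factor.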
RGS4 act = potentiators or activators of RGS4. HEK293 M3R/inducible RGS4, carbachol calcium flux Fluo4; stronger effect = lower value. B-score at 10 µM. 310,000 compounds, 0.92% hits. AID 463111;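 active means B-score of the integrated calcium signal more than 4 SD below the library mean, with starting fluorescence not abnormally high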;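 further: negative B-score means reduced calcium response which marks RGS4 activation or potentiation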
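System – HEK293 FlpIn-TREx cells, stable M3R, doxycycline-inducible RGS4 · Reagent – ECmax carbachol challenge · Times – compound preincubation 20 min at room temperature before agonist · Technique – Fluo4 fluorescence kinetic imaging of calcium · Measure – B score of integrated Fluo4 ratio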
RGS4 block = human RGS4 inhibition | B-score at 10 µM | 310,000 compounds, 0.45% hits | HEK293 M3R/RGS4 inducible, Fluo-4 calcium flux; stronger effect = higher value; triggered by carbachol at its EC20 | AID 463165;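 active means B-score, a plate-corrected calcium signal, over three deviations above library mean, with baseline fluorescence within five deviations of library mean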;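 further: RGS4 expression induced by doxycycline in cells with stable M3 receptor; B-score is computed from the integrated fluorescence ratio over baseline after carbachol; higher B-score means a larger calcium signal and so more RGS4 inhibition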
Target sequence (P49798 whole entry, looked up): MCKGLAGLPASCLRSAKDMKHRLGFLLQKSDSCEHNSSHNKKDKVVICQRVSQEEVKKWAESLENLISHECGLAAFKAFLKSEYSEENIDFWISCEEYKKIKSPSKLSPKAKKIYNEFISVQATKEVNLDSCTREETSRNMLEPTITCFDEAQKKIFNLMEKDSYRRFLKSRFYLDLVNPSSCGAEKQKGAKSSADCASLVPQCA
MrgX1 antag = human MrgX1 receptor antagonism, primary screen; Q96LB2; MRGX1-HEK293 calcium flux, Fluo-4, BAM8-22 antagonism; stronger effect = lower value; B-score at 10 µM; 310,000 compounds, 1.3% hits; AID 588676;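 active means calcium-response B-score plate-corrected more than 3 library SD below zero, starting fluorescence within 5 deviations, no agonist response on first addition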;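 further: peak minus trough fluorescence over baseline after final BAM8-22 challenge near maximal dose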
MrgX1 antag conf = confirmation of human MrgX1 receptor antagonists | shares compounds with MrgX1 antag | MrgX1-HEK293, BAM8-22 calcium flux, Fluo-4; stronger effect = lower value | remaining BAM8-22 calcium response % of control (stronger effect = lower value), % at 10 µM | 2,300 compounds, 19% hits | AID 602420;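 active means remaining agonist calcium response no higher than 100% minus 3 SD of agonist-only control wells, with starting fluorescence near control levels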;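 further: agonist BAM8-22 given at a near maximal EC90 to ECmax level; peak minus minimum fluorescence divided by baseline after agonist addition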
HEK293 Ca flux = counter-screen for MrgX1 antagonists: effect in parental HEK293 cells. shares compounds with MrgX1 antag. Fluo-4 calcium fluorescence, FDSS. fluorescence ratio F(max-min)/F0 at 10 µM. 4,000 compounds, 2% hits. AID 624111;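 active means duplicate-averaged calcium fluorescence ratio at least three times the standard deviation of buffer wells, a nonspecific response in parental cells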
HEK293 Ca counter = counter-screen for MrgX1 allosteric activators: effect in parental HEK293 cells; shares compounds with MrgX1 antag; parental HEK293 calcium flux, Fluo-4 fluorescence ratio; stronger effect = higher value; fluorescence ratio F(max-min)/F0 at 10 µM; 4,000 compounds, 0.4% hits; AID 624114;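 active means calcium fluorescence ratio, averaged over duplicates, at least 3 SD of the buffer-well ratio, meaning a nonspecific response in receptor-free cells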;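 further: untransfected parental HEK293 lacking MrgX1 used as counterscreen for MrgX1 allosteric activators; fluorescence change taken during the second addition on a kinetic imager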
HEK293 Ca cntr2 = activity in parental HEK293 cells lacking MrgX1 receptor. shares compounds with MrgX1 antag. Fluo-4 calcium fluorescence (FDSS); stronger effect = higher value. fluorescence ratio F(max-min)/F0 at 10 µM. 4,000 compounds, 8.7% hits. AID 624115;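 active means calcium fluorescence ratio at least three times the spread of buffer wells, meaning a non-specific response in parental cells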
Starred values were filed as active, the others as inactive; i = inactive; x = not tested or not shown.

SMILES	Kir21 block	MrgX1 allo act	MrgX1 ag	RGS4 act	RGS4 block	MrgX1 antag	MrgX1 antag conf	HEK293 Ca flux	HEK293 Ca counter	HEK293 Ca cntr2
Nn1c(SCC(=O)N2CCOCC2)nnc1-c1ccccc1Cl	-0.13	i	i	i	i	-6.2*	74%*	i	i	i
Cc1sc2ncnc(N3CCC(C(=O)Nc4ccc(C#N)cc4)CC3)c2c1C	1	i	i	i	i	-5.3*	i	i	i	i
CC(C)(Oc1ccc(Cl)cc1)C(=O)OCC(=O)N1CCCC1	-1	i	i	i	i	-13*	i	i	i	i
CCCCCc1ccc(-c2nnc(N)s2)cc1	0.86	i	i	i	i	i	x	x	x	x
c1coc(C2Nc3ccccc3-c3nc4ccccc4n32)c1 (centres undefined)	-2.5	i	i	i	i	-6.3*	i	i	i	i
O=C(CSc1n[nH]c(=O)[nH]c1=O)Nc1cccc(S(=O)(=O)N2CCOCC2)c1	1.5	i	i	i	i	i	x	x	x	x
C(=C\c1ccccc1)/CN1CCN(c2ncnc3c2oc2ccccc23)CC1	1.3	i	i	i	i	-7.3*	47%*	i	i	i
NCCCC[C@@H](C(=O)N1CCNCC1)n1cc(CN)nn1	x	i	i	x	x	-7.1*	i	i	i	i
CCOC(=O)C1CCN(C(=O)CCCOc2ccccc2)CC1	0.54	i	i	i	i	i	x	x	x	x
C=C[C@]1(C)C=C2CCC3[C@](C)(CCC[C@@]3(C)C(=O)O)C2CC1 (some centres undefined)	1.4	i	i	i	i	i	x	x	x	x
Oc1ccc(/C=N/Nc2nc(-c3cccnc3)nc3ccccc23)c(O)c1	2.1	i	i	i	i	i	x	x	x	x
COC(=O)c1ccc(NC(=S)NCCc2ccccc2C)cc1	-0.19	i	i	i	i	-5*	i	i	i	i
CC1CCCCC1NC(=O)c1cccc(S(=O)(=O)N2CCN(Cc3ccccc3)CC2)c1 (centres undefined)	1	i	i	i	i	-6.1*	i	i	i	i
CCCOc1ccc2oc(=O)c3c(c2c1)CCCN3C(=O)CN1CCCC(C(=O)OCC)C1 (centres undefined)	-0.45	i	i	i	i	i	x	x	x	x
CC1CC(C)CN(C(=O)c2cc(-c3ccncc3)nc3ccccc23)C1 (centres undefined)	-0.78	i	i	i	i	i	x	x	x	x
O=C(Nc1nc2c(s1)CCCC2)c1cc(-c2ccncc2)nc2ccccc12	0.01	i	i	i	i	i	x	x	x	x
COCCn1c(=NC(C)=O)sc2cc([N+](=O)[O-])ccc21	0.83	i	i	i	i	i	x	x	x	x
CC(C)Oc1ccc(Cl)cc1Nc1nc(NCCO)nc(N2CCCC2)n1	1.2	i	i	i	i	i	x	x	x	x
CCC(=O)N(Cc1cc2cccc(C)c2[nH]c1=O)c1ccccc1OC	0.52	i	i	i	i	-5.3*	i	i	i	i
CC(C)OC(=O)CSc1nnc(-c2cccnc2)n1N	1.2	i	i	i	i	i	x	x	x	x
Cc1cc(/C=N/NC(=O)CC#N)c(C)n1-c1ccc([N+](=O)[O-])cc1	0.01	i	i	i	i	i	x	x	x	x
Cn1c(N)c(C(=O)COC(=O)c2cccnc2Cl)c(=O)n(C)c1=O	0.74	i	i	i	i	i	x	x	x	x
COc1ccc(-n2c(Cc3cccn3C)nnc2SCC(=O)Nc2ccc(C)c(Cl)c2)cc1	-0.64	i	i	i	i	-4.8*	i	i	i	i
CC1(C)Cc2c(ccc3ccccc23)C(=O)N1	0.88	i	i	i	i	i	x	x	x	x
CC(Sc1n[nH]c(N)n1)C(=O)C12CC3CC(CC(C3)C1)C2 (centres undefined)	0.44	i	i	i	i	i	x	x	x	x
SMILES	Kir21 block	MrgX1 allo act	MrgX1 ag	RGS4 act	RGS4 block	MrgX1 antag	MrgX1 antag conf	HEK293 Ca flux	HEK293 Ca counter	HEK293 Ca cntr2
CSc1nc2c(c(-c3ccccc3)c1C#N)CCC2	-0.07	i	i	i	i	-6.5*	i	i	i	i
COC(=O)c1ccc(CSc2nnc(SCc3ccc(C(=O)OC)o3)s2)o1	1.1	i	i	i	i	i	x	x	x	x
CCn1cc([N+](=O)[O-])c(C(=O)Nc2nc(-c3ccc(C)c(C)c3)c(C)s2)n1	-0.28	i	i	i	i	i	x	x	x	x
CCCOc1ccc(C(=O)N2CCN(c3ccc(NC(=O)CC)cc3Cl)CC2)cc1	1.9	i	i	i	i	i	x	x	x	x
CCOC(=O)c1cnc(SC)nc1Oc1cccc(NS(=O)(=O)c2ccc(Cl)cc2)c1	0.61	i	i	i	i	-8.7*	73%*	i	i	i
O=C(NCc1ccc(Cl)cc1)c1ccc(Cl)cc1[N+](=O)[O-]	-0.63	i	i	i	i	i	x	x	x	x
Cc1ccc(NC(=O)CCN2C(=O)CSC2=O)c(C)c1	1.1	i	i	i	i	-4.6*	i	i	i	i
COc1ccc(O)c(-c2[nH]ncc2C(=O)c2ccccc2)c1	-0.18	i	i	i	i	i	x	x	x	x
Cc1occc1C(=O)N/N=C/c1cccs1	-0.85	i	i	i	i	-10*	83%*	i	i	i
CN(C)CCCNC(=O)c1cc(C(=O)c2ccccc2F)c[nH]1	-0.01	i	i	i	i	i	x	x	x	x
CCOC(=O)c1cc2c3ccccc3n(CC)c2nc1N	2.3	i	i	i	i	-5.8*	i	i	i	i
Cc1cc(C)cc(-c2nnc(SCC(=O)N3CCN(C(=O)c4ccco4)CC3)o2)c1	0.16	i	i	i	i	-6.3*	i	i	i	i
